Calls of active or inactive are those of the source. No cut-off for these calls is given here.
Assays:
[1] = target: G protein-coupled receptor 88 (Homo sapiens, UniProt Q9GZN0)
Mus musculus [2] = organism: Mus musculus; test: Increase in [35S]-GTPgammaS binding in GPR88 knocked out mouse striatal membranes at 10 uM after 1 hr by liquid scintillation counting; assay type: functional, cell membranes; settings: Striatal membrane
[3] = target: G protein-coupled receptor 88 (Mus musculus, UniProt Q9EPB7); test: Agonist activity at GPR88 in wild type mouse striatal membranes assessed as increase in [35S]-GTPgammaS binding after 1 hr by liquid scintillation counting; assay type: functional, cell membranes, Striatum, Membrane
[4] = target: KOR (kappa-type opioid receptor) (Homo sapiens, UniProt P41145); test: Binding affinity to human full length KOR assessed as reduction in radioligand binding at 10 uM after 60 mins by scintillation counting relative to control
Outline: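 Outsourced radioligand binding screen, one of 38 GPCR, ion channel and transporter targets, run to the provider's standard protocols. Test concentration was a single 10 µM. Percent inhibition of radioligand binding is the average of two determinations.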

Mus musculus [5] = organism: Mus musculus; test: Increase in [35S]-GTPgammaS binding in GPR88 knocked out mouse striatal membranes at 100 uM after 1 hr by liquid scintillation counting; assay type: functional, cell membranes; settings: Striatal membrane
Outline: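 Striata from GPR88 KO mice. Membranes made by sucrose homogenization and differential centrifugation (2500g, then 23000g). 2 µg protein per well incubated 1 h at 25 °C with 0.1 nM [35S]-GTPγS and GDP. Nonspecific binding taken with 10 µM GTPγS. Read by liquid scintillation counting, expressed as % above basal. Two independent experiments in triplicate.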

Rattus norvegicus = test: Decrease in alcohol self administration in Long-Evans rat assessed as reduction in alcohol lever responses at 5 to 20 mg/kg, ip administered 30 mins prior to a self-administration session; assay type: functional, organism-based
VMAT = test: Displacement of [3H]-dihydrotetrabenazine from VMAT in human platelet cell membranes at 10 uM after 60 mins by scintillation counting relative to control; settings: probe [3H]-dihydrotetrabenazine
Outline: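 Radioligand binding screen run by Eurofins PanLabs under their standard protocols, single concentration 10 μM. Percent inhibition of radioligand binding is the average of two determinations.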

[6] = Displacement of [3H]-dihydrotetrabenazine from VMAT in human platelet cell membranes after 60 mins by scintillation counting
Outline: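 VMAT affinity follow-up run by Eurofins PanLabs under their standard protocols. Full concentration–displacement curves were run in duplicate. IC50 came from nonlinear regression and was converted to Ki by Cheng–Prusoff, using the radioligand concentration and historical Kd of the ligand.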

Chain of G protein-coupled receptor 88 (Homo sapiens, UniProt Q9GZN0) (Q9GZN0 whole entry): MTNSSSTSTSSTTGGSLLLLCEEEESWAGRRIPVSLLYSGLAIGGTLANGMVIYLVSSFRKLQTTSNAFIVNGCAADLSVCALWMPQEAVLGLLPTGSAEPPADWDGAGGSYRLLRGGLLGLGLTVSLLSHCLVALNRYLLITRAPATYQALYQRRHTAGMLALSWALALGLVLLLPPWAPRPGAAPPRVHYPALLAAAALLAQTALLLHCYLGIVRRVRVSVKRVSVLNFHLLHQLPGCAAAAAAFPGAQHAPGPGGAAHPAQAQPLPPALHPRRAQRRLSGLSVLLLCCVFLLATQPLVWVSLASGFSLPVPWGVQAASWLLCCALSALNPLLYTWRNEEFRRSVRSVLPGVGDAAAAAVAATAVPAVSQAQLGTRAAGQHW
Chain of G protein-coupled receptor 88 (Mus musculus, UniProt Q9EPB7) (Q9EPB7 whole entry): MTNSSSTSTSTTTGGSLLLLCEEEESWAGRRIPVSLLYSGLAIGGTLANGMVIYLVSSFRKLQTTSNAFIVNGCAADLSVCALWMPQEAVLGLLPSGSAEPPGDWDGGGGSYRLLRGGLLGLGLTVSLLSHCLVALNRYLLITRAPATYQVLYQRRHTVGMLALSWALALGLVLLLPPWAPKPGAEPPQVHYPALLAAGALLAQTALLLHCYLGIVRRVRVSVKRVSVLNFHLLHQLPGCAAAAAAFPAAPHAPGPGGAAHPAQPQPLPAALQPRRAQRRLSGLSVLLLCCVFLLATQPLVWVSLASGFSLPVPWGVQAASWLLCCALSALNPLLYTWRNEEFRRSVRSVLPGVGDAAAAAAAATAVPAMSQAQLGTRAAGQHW
Chain of KOR (kappa-type opioid receptor) (P41145 whole entry): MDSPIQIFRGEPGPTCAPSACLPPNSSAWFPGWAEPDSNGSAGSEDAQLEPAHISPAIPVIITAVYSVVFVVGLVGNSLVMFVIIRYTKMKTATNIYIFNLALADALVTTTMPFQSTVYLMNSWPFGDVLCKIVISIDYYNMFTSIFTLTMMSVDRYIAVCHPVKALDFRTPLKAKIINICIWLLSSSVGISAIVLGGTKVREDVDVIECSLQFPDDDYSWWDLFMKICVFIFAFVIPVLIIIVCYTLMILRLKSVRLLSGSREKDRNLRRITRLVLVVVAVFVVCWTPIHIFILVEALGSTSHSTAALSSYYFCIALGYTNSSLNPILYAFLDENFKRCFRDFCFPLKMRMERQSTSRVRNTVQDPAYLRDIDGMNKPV

SMILES	EC50 [1] [nM]	further results
CCCc1ccc(-c2ccc(N(CCN)C(=O)[C@@H]3C[C@H]3c3ccccn3)cc2)cc1	501	
CCCc1ccc(-c2ccc(N(C[C@@H](N)CC(C)C)C(=O)[C@@H]3C[C@H]3c3ccccn3)cc2)cc1	126	
COc1ccc(-c2ccc(N(C[C@@H](N)[C@@H](C)OC)C(=O)[C@@H]3C[C@H]3c3ccccn3)cc2)cc1 (relative stereo)	126	
CCCc1ccc(-c2ccc(N(CC(C)(C)N)C(=O)[C@@H]3C[C@H]3c3ccccn3)cc2)cc1 (relative stereo)	316	
CCCc1ccc(-c2ccc(N(C[C@@H](N)C(C)C)C(=O)[C@@H]3C[C@H]3c3ccccn3)cc2)cc1	158	
CCCc1ccc(-c2ccc(N(C[C@@H](N)[C@@H](C)CC)C(=O)[C@@H]3C[C@H]3c3ccccn3)cc2)cc1		Activity (Mus musculus [2]): Active; EC50 [3]: 1140 nM
CCCc1ccc(-c2ccc(N(C[C@@H](N)c3ccccc3)C(=O)[C@@H]3C[C@H]3c3ccccn3)cc2)cc1 (relative stereo)	1260	
CCCc1ccc(-c2ccc(N(C[C@@H](N)Cc3ccccc3)C(=O)[C@@H]3C[C@H]3c3ccccn3)cc2)cc1	501	
CCCc1ccc(-c2ccc(N(C[C@H](C)N)C(=O)[C@@H]3C[C@H]3c3ccccn3)cc2)cc1	398	
CCCc1ccc(-c2ccc(N(C[C@@H](N)[C@@H](C)OC)C(=O)[C@@H]3C[C@H]3c3ccccn3)cc2)cc1 (relative stereo)	63	
COCc1ccc(-c2ccc(N(C[C@@H](N)[C@@H](C)OC)C(=O)[C@@H]3C[C@H]3c3ccccn3)cc2)cc1		inhibition at 1 h, 10 µM [4]: 64%; Activity (Mus musculus [5]): inactive; Activity (Rattus norvegicus): Dose-dependent effect; inhibition at 1 h, 10 µM (VMAT): 54%; Ki [6]: 4230 nM

From ChEMBL document CHEMBL4325833, “Discovery of a Potent, Selective, and Brain-Penetrant Small Molecule that Activates the Orphan Receptor GPR88 and Reduces Alcohol Intake” (J Med Chem, 2018)
